Laboratory results taken from ChEMBL document CHEMBL1134648 (J Med Chem, 2001).

What was measured:
[1] = target: Prothrombin (Homo sapiens, UniProt P00734); assay: In vitro activity against human thrombin.
[2] = target: Trypsin (Homo sapiens, UniProt P07477+P07478+P35030); assay: In vitro activity against human trypsin.; type: protein assay
[3] = target: Coagulation factor X (Homo sapiens, UniProt P00742); assay: Binding affinity against human coagulation factor X
[4] = target: T1, Coagulation factor X (Oryctolagus cuniculus, UniProt O19045); assay: In vitro activity against rabbit FXa.
T1 sequence (O19045 whole entry): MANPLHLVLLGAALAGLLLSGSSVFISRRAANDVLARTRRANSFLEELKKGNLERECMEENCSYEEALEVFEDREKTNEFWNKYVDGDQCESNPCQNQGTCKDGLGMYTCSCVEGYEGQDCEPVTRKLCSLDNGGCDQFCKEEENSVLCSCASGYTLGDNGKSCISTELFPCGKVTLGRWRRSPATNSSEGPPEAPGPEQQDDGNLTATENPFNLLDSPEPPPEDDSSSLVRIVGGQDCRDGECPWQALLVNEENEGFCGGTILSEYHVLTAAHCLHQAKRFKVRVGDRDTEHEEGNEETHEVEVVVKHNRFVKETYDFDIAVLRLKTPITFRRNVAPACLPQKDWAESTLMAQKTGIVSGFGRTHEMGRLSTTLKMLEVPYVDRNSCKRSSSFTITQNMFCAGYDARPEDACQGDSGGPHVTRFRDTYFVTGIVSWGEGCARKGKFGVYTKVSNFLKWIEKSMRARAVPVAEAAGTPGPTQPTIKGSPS

[5] = species: Homo sapiens; assay: In vitro Activated partial thromboplastin time of the compound.; type: functional
[6] = species: Oryctolagus cuniculus; assay: (§1) Antithrombotic efficacy in a rabbit arteriovenous shunt thrombosis model.; type: functional
[7] = species: Oryctolagus cuniculus; assay: as §1; type: functional; remark: listed apart in the source
How it was run: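 Test agents were given to rabbits by intravenous continuous infusion in an arterio-venous shunt thrombosis model.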

[8] = species: Homo sapiens; assay: In vitro human activated partial thromboplastin time of the compound.; type: functional
[9] = target: Coagulation factor IX (Homo sapiens, UniProt P00740); assay: In vitro activity against human factor IXa
Sequence of Coagulation factor IX (P00740 47-191 limits assumed): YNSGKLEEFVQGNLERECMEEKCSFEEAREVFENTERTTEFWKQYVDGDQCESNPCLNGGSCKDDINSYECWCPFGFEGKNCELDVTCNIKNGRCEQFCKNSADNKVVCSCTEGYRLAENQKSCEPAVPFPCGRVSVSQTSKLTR
Sequence of Coagulation factor IX (P00740 227-461 limits assumed): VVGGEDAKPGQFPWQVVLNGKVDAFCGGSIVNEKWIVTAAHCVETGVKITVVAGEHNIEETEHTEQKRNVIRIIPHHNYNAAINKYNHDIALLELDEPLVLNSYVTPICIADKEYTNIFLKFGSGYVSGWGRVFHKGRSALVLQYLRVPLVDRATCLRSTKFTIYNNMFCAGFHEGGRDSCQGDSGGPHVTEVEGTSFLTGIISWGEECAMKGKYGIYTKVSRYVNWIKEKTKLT

[10] = target: Plasminogen (Homo sapiens, UniProt P00747); assay: In vitro activity against human plasmin
Sequence of Plasminogen (P00747 97-580 limits assumed): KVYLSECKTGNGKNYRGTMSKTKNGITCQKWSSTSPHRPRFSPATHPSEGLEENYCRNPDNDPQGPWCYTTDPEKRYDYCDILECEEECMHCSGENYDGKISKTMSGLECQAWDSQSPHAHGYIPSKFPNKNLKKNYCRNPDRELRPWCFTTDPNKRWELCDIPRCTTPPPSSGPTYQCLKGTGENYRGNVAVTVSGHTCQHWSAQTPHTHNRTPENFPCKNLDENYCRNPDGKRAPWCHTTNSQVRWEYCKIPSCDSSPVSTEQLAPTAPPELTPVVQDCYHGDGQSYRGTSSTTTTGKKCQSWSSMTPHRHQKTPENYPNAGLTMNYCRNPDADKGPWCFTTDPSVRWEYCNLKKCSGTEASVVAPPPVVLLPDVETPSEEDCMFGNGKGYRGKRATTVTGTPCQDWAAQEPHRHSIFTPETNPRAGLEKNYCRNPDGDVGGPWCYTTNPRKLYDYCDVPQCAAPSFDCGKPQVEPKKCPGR
Sequence of Plasminogen (P00747 581-810 limits assumed): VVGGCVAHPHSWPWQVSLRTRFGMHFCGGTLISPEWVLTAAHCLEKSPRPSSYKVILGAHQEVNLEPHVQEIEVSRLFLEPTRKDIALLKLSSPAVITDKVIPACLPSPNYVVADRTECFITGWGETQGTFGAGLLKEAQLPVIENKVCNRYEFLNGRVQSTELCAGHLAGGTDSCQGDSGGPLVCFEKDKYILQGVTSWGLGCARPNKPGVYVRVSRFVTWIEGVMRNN

[11] = target: Plasma kallikrein (Homo sapiens, UniProt P03952); assay: In vitro activity against human Plasma kallikrein.; type: cell-free
Sequence of Plasma kallikrein (P03952 20-390 limits assumed): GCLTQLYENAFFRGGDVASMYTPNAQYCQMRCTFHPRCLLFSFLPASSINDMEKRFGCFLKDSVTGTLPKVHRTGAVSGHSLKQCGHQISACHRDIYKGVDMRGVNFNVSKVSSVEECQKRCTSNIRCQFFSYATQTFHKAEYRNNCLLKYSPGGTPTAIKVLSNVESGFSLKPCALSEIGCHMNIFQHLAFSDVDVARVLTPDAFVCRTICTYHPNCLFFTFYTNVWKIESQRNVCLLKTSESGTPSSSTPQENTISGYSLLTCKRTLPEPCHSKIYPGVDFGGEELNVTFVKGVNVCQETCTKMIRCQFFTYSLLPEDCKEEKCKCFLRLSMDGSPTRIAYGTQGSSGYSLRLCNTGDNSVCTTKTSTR
Sequence of Plasma kallikrein (P03952 391-638 limits assumed): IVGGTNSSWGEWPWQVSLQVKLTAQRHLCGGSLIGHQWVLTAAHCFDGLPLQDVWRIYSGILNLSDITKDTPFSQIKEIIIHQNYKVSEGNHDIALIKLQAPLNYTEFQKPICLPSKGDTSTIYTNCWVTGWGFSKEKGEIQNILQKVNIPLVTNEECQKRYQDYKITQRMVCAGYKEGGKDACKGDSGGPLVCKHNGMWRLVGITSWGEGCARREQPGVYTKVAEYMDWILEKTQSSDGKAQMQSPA

[12] = target: Vitamin K-dependent protein C (Homo sapiens, UniProt P04070); assay: In vitro activity against human Activated protein C
Sequence of Vitamin K-dependent protein C (P04070 43-197 limits assumed): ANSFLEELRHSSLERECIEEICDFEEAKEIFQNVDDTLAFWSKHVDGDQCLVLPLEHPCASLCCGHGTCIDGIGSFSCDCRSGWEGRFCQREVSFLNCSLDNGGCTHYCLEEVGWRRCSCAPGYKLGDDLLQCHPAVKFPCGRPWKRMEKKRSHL
Sequence of Vitamin K-dependent protein C (P04070 212-461 limits assumed): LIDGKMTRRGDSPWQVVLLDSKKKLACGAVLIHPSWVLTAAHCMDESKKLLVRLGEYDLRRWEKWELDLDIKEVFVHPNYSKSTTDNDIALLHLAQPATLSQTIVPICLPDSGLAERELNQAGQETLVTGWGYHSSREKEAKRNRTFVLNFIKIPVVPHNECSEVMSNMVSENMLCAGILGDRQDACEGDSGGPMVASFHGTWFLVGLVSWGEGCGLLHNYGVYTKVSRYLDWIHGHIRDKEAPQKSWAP

[13] = target: T1, Coagulation factor X; assay: In vitro activity against rabbit factor Xa
[14] = target: Tissue-type plasminogen activator (Homo sapiens, UniProt P00750); assay: In vitro activity against human tissue plasminogen activator
Sequence of Tissue-type plasminogen activator (P00750 whole entry): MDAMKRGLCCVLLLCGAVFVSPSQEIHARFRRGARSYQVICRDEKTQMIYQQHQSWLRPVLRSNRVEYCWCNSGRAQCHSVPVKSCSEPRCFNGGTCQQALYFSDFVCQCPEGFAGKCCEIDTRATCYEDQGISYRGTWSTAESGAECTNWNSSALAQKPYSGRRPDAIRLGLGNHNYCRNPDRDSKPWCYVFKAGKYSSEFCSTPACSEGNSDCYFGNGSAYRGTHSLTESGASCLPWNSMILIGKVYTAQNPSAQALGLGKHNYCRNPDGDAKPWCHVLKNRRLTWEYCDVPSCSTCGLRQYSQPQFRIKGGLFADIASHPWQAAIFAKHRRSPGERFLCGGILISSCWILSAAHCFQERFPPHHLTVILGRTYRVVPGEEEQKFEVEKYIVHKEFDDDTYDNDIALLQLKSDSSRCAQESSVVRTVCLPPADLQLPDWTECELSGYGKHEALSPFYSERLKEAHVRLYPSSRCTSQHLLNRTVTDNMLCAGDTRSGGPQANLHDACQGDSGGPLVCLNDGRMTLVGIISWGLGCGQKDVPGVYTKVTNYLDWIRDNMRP

[15] = target: Urokinase-type plasminogen activator (Homo sapiens, UniProt P00749); assay: In vitro activity against human urokinase

Sequence of Coagulation factor X (Homo sapiens, UniProt P00742) (P00742 41-179 limits assumed): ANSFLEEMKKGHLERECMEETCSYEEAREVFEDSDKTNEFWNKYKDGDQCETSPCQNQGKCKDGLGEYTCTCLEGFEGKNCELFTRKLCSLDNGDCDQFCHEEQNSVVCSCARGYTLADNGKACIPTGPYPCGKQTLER
Sequence of Coagulation factor X (Homo sapiens, UniProt P00742) (P00742 235-488 limits assumed): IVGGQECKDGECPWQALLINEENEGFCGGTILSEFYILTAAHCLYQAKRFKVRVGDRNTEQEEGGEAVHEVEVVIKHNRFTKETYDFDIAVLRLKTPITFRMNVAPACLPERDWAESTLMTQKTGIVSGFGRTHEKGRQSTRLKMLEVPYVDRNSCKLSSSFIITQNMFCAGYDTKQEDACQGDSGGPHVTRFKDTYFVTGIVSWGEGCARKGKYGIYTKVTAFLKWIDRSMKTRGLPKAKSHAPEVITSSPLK

For `CS(=O)(=O)c1ccccc1-c1ccc(NC(=O)c2cc(C(F)(F)F)nn2-c2cccc(C(=N)N)c2)c(F)c1`, the Ki [1] was 50 nM, the Ki [2] was 3.4 nM and the Ki [3] was < 0.005 nM.
`Cc1cc(C(=O)Nc2ccc(-c3ccccc3S(N)(=O)=O)cc2)n(-c2cccc(C(=N)N)c2)n1.O=C(O)C(F)(F)F` showed a Ki [4] of 0.03 nM, an APTT [5] of 0.44 µM and an ID50 [6] of 0.02 µM/h/kg.
`Cc1cc(C(=O)Nc2ccc(-c3ccccc3C(F)(F)F)cc2)n(-c2cccc(C(=N)N)c2)n1` was tested, and the Ki [1] was 300 nM, the Ki [2] was 49 nM and the ID50 [7] was 0.24 µM/h/kg. The Ki [3] was 0.04 nM.
With `Cc1cc(C(=O)Nc2ccc(-c3ccccc3S(N)(=O)=O)cc2F)n(-c2cccc(CN)c2)n1` the Ki [1] was 12000 nM, the Ki [4] was 2.2 nM and the Ki [2] was 120 nM. It also gave an APTT [8] of 0.92 µM and a Ki [3] of 1.6 nM.
Work on `NCc1cccc(-n2nc(C(F)(F)F)cc2C(=O)Nc2ccc(-c3ccccc3S(N)(=O)=O)cc2F)c1` yielded a Ki [1] of 2000 nM, a Ki [4] of 1 nM and a Ki [2] of 53 nM. It also gave an APTT [8] of 0.91 µM, an ID50 [7] of 0.6 µM/h/kg and a Ki [3] of 0.36 nM.
`N=C(N)c1cccc(-n2nc(C(F)(F)F)cc2C(=O)Nc2ncc(-c3ccccc3S(N)(=O)=O)cn2)c1` showed a Ki [2] of 20 nM.
Work on `Cc1cc(C(=O)Nc2ccc(-c3ccccc3S(C)(=O)=O)cc2F)n(-c2cccc(CN)c2)n1` yielded a Ki [1] of 14000 nM, a Ki [4] of 1.2 nM and a Ki [2] of 130 nM. For the same compound, the APTT [8] was 1.1 µM, the ID50 [7] was 0.9 µM/h/kg and the Ki [3] was 480 nM.
In the case of `Cc1cc(C(=O)Nc2ccc(-c3ccccc3S(C)(=O)=O)cc2)n(-c2cccc(CN)c2)n1`, the Ki [1] is reported as 21000 nM, the Ki [2] is reported as 220 nM and the APTT [8] is reported as 1.3 µM. The Ki [3] was 0.89 nM.
Work on `Cc1cc(C(=O)Nc2ccc(-c3ccccc3S(C)(=O)=O)cc2)n(-c2cccc(C(=N)N)c2)n1` yielded a Ki [1] of 180 nM, a Ki [2] of 13 nM and a Ki [3] of 0.008 nM.
With `Cc1cc(C(=O)N(C)c2ccc(-c3ccccc3S(N)(=O)=O)cc2)n(-c2cccc(C(=N)N)c2)n1.O=C(O)C(F)(F)F` the Ki [1] was > 2000 nM, the Ki [2] was > 1600 nM and the Ki [3] was 11 nM.
In the case of `Cc1cc(C(=O)Nc2ccc(-c3ccccc3S(N)(=O)=O)cn2)n(-c2cccc(C(=N)N)c2)n1`, the Ki [1] is reported as 1400 nM, the Ki [2] is reported as 59 nM and the ID50 [7] is reported as 0.07 µM/h/kg. For the same compound, the Ki [3] was 0.007 nM.
Work on `Cc1cc(C(=O)Nc2ccc(-c3ccccc3S(N)(=O)=O)cc2Br)n(-c2cccc(C(=N)N)c2)n1` yielded a Ki [1] of 200 nM, a Ki [2] of 17 nM and a Ki [3] of 0.01 nM.
`Cc1cc(C(=O)Nc2ccc(-c3ccccc3S(N)(=O)=O)cc2Cl)n(-c2cccc(C(=N)N)c2)n1` showed a Ki [1] of 300 nM, a Ki [2] of 15 nM and a Ki [3] of 0.009 nM.
For `Cc1cc(C(=O)Nc2ccc(-c3ccccc3S(N)(=O)=O)cc2F)n(-c2cccc(C(=N)N)c2)n1`, the Ki [1] was 210 nM, the Ki [2] was 4.6 nM and the Ki [3] was 0.005 nM.
`N=C(N)c1cccc(-n2nc(C(F)(F)F)cc2C(=O)Nc2ccc(-c3ccccc3S(N)(=O)=O)cc2F)c1` was tested, and the Ki [1] was 120 nM, the Ki [2] was 4 nM and the Ki [3] was < 0.005 nM.
`N=C(N)c1cccc(-n2cccc2C(=O)Nc2ccc(-c3ccccc3S(N)(=O)=O)cc2)c1` showed a Ki [1] of 900 nM and a Ki [3] of 0.8 nM.
Work on `Cc1cc(C(=O)Nc2ccc(-c3ccccc3F)cc2)n(-c2cccc(C(=N)N)c2)n1` yielded a Ki [1] of 450 nM, a Ki [2] of 100 nM and a Ki [3] of 0.46 nM.
`CS(=O)(=O)c1ccccc1-c1ccc(NC(=O)c2cc(C(F)(F)F)nn2-c2cccc(CN)c2)cc1` gave a Ki [1] of 5800 nM, a Ki [2] of 100 nM and an APTT [8] of 2.2 µM. It also gave an ID50 [7] of 2.2 µM/h/kg and a Ki [3] of 0.38 nM.
With `N=C(N)c1cccc(-n2nc(C(F)(F)F)cc2C(=O)Nc2ccc(-c3ccccc3S(N)(=O)=O)cn2)c1` the Ki [1] was 400 nM, the Ki [2] was 59 nM and the Ki [3] was 0.009 nM.
For `CS(=O)(=O)c1ccccc1-c1ccc(NC(=O)c2cc(C(F)(F)F)nn2-c2cccc(CN)c2)c(F)c1.Cl`, the Ki [9] was 2200 nM, the Ki [10] was > 35000 nM and the Ki [11] was 61 nM. The Ki [12] was 1800 nM, the ID50 [7] was 1.1 µM/h/kg and the Ki [13] was 0.3 nM. The Ki [14] was > 45000 nM and the Ki [15] was > 19000 nM.
Compound `Cc1cc(C(=O)Nc2ccc(-c3ccccc3S(C)(=O)=O)cc2F)n(-c2cccc(C(=N)N)c2)n1` has a Ki [1] of 230 nM and a Ki [3] of 0.02 nM.
Work on `NCc1cccc(-n2nc(C(F)(F)F)cc2C(=O)Nc2ccc(-c3ccccc3S(N)(=O)=O)cc2)c1` yielded a Ki [1] of 14000 nM, a Ki [4] of 2.1 nM and a Ki [2] of 120 nM. The APTT [8] was 6.4 µM, the ID50 [7] was 1 µM/h/kg and the Ki [3] was 0.91 nM.
`Cc1cc(C(=O)Nc2ncc(-c3ccccc3S(N)(=O)=O)cn2)n(-c2cccc(C(=N)N)c2)n1` gave a Ki [1] of 7400 nM, a Ki [2] of 150 nM and an ID50 [7] of 0.03 µM/h/kg. For the same compound, the Ki [3] was 0.041 nM.
`N=C(N)c1cccc(-c2nocc2C(=O)Nc2ccc(-c3ccccc3S(N)(=O)=O)cc2)c1` gave a Ki [1] of 2800 nM.
`N=C(N)c1cccc(-n2nccc2C(=O)Nc2ccc(-c3ccccc3S(N)(=O)=O)cc2)c1` showed a Ki [1] of 900 nM and a Ki [3] of 0.16 nM.
`Cc1cc(C(=O)Nc2ccc(-c3ccccc3)cc2)n(-c2cccc(C(=N)N)c2)n1` gave a Ki [1] of 600 nM, a Ki [2] of 87 nM and a Ki [3] of 1.3 nM.
Work on `Cc1cc(C(=O)Nc2ccc(-c3ccccc3S(N)(=O)=O)cc2)n(-c2cccc(CN)c2)n1` yielded a Ki [1] of 21000 nM, a Ki [4] of 4.1 nM and an APTT [8] of 2.3 µM. For the same compound, the Ki [3] was 2.7 nM.
For `CS(=O)(=O)c1ccccc1-c1ccc(NC(=O)c2cc(C(F)(F)F)nn2-c2cccc(C(=N)N)c2)cc1`, the Ki [1] was 70 nM, the Ki [2] was 4.3 nM and the Ki [3] was 0.008 nM.
`N=C(N)c1cccc(-n2nc(C(F)(F)F)cc2C(=O)Nc2ccc(-c3ccccc3S(N)(=O)=O)cc2)c1` showed a Ki [1] of 40 nM, a Ki [2] of 3.9 nM and a Ki [3] of 0.015 nM.
Work on `CCCCc1cc(C(=O)Nc2ccc(-c3ccccc3S(N)(=O)=O)cc2)n(-c2cccc(C(=N)N)c2)n1.O=C(O)C(F)(F)F` yielded a Ki [1] of 300 nM, a Ki [2] of 11 nM and a Ki [3] of 0.06 nM.
